Measurements from PMC6571060 (Cancer research, 2019).
pIC50, pKd: −log10 of the molar value. “Also recorded” adds a separate entry of the source.

Columns and labels:
PH domain of Cnk1 [1] = target: T1, PH domain of Cnk1 (Homo sapiens, UniProt Q969H4); test: SPR binding to the Gst-tagged PH domain of Cnk1; conditions: read-out: Cnk1 binding Kd, SPR spectroscopy
T1 sequence (Q969H4 403-502 limits assumed): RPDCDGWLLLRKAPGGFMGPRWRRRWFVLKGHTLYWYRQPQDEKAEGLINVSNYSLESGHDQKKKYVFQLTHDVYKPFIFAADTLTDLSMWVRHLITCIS
How it was run: (§1)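 The Cnk1 PH domain was expressed with an N-terminal glutathione S-transferase fusion and captured on a CM5 chip with a Gst capture kit. Compound binding or PtdIns(3,4,5)P₃ displacement was run by SPR on a Biacore T200.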

wt-KRas NSCLC cells = test: 3D growth inhibition; type: cell-based
How it was run: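 NSCLC lines were tested for mycoplasma and authenticated before study and every 2 months in culture. Anchorage-independent growth was measured in soft agarose using a modified 96-well method, with test compound present. IC50 values were derived for 3D growth inhibition.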

mut-KRas NSCLC cells = test: 3D growth inhibition; type: cell-based; conditions: read-out: Growth inhibition IC50 mut-Ras; mean IC50, 3D growth; H2122, Calu1, H2009, H441, H358, H1573, H23, H1373, A549, H1944, H647
[2] = Pharmacokinetics in mice after intraperitoneal administration; type: in vivo; conditions: 10 mg/kg
wt-KRas NSCLC cell lines = test: 2D growth on plastic of NSCLC cell line panel; type: cell-based; conditions: 72 hr
[3] = target: T2, Cnk1 and mut-KRas co-localization in HEK293 cells (Homo sapiens, UniProt Q969H4); test: Confocal microscopy / FLIM of Cnk1-GFP and mut; type: cell-based
T2 sequence (Q969H4 1-720): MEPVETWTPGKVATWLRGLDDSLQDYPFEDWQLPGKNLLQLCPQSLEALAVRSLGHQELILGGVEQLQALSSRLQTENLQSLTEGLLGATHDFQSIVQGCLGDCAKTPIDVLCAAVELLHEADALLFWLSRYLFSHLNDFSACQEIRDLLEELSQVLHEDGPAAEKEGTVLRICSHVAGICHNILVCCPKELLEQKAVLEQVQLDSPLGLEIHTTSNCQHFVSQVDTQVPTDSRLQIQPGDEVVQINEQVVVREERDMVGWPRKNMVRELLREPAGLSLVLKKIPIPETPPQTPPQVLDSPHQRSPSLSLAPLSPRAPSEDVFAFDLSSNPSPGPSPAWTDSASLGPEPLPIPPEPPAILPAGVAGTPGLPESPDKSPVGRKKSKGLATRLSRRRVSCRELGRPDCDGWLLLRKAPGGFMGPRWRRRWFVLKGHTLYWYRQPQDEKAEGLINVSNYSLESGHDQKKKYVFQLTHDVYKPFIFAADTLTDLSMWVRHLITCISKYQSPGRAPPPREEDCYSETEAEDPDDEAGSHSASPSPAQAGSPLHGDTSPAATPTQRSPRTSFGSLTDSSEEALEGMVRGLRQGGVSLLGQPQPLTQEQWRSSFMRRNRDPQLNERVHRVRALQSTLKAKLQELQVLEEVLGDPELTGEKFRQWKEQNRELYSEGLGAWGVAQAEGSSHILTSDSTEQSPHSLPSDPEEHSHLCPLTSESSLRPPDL
How it was run: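 HEK293 cells co-expressed Cnk1-GFP and mut(G12D)-KRas-RFP and were incubated 1 hr with 50 μM test compound. Confocal laser scanning microscopy assessed membrane co-localization. FLIM average fluorescence lifetime was taken from co-localization images, with lifetime shortening from FRET indicating direct Cnk1–KRas interaction.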

[4] = tested on: PH domains of Pdpk1, Btk, Akt1, and Plekha7; test: SPR binding selectivity against other PH domains
PH domain of Cnk1 [5] = target: T1, PH domain of Cnk1; test: SPR displacement of PtdIns; type: binding; conditions: 50 μM
How it was run: as §1

[6] = tested on: mut-KRas(G12S) A549 xenograft; test: Antitumor activity, A549 xenograft; type: in vivo, NOD-SCID mice; conditions: 200 mg/kg ip daily for up to 20 days
How it was run: (§2)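 About 10⁷ log-phase NSCLC cells in 0.2 mL PBS were injected subcutaneously into the flank of female NOD-SCID mice, 10 per group. Daily 200 mg/kg ip dosing began at tumor volumes of 50–150 mm³, for 20 days (A549, H441) or 21 days (H1975). Caliper volumes were taken twice weekly and body weight weekly. P values were computed at end of dosing.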

[7] = tested on: mut-KRasG12V H441 xenograft; test: Antitumor activity, H441 xenograft; type: in vivo, NOD-SCID mice; conditions: 200 mg/kg ip daily for up to 20 days
How it was run: as §2

[8] = tested on: wt-KRas H1975 NSCLC xenograft; test: Antitumor activity, H1975 xenograft; type: in vivo, NOD-SCID mice; conditions: 200 mg/kg ip daily for 21 days
How it was run: as §2

[9] = Mouse body weight during treatment; type: in vivo, NOD-SCID mice; conditions: PHT-7.3 treatment, 200 mg/kg ip daily
How it was run: as §2

mut-KRas cells = test: Cell proliferation in a small group of mut-KRas cells; type: cell-based
How it was run: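 Cells were exposed to test compound for 72 hr. Growth was then read by XTT cell viability assay.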

Cell migration = test: Cell migration; type: cell-based
RalB and Rho activation = test: Western blot / GTP activation of downstream K-Ras signaling in mut-KRAS cells; type: cell-based; conditions: panel of mut-KRAS cells, 24 hr
How it was run: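 Mut-KRas NSCLC cells were exposed 24 hr to 25 μM test compound; A549 received a concentration range. Western blots used rabbit monoclonal phospho- and total-protein antibodies. RalA, RalB, Rho and Ras GTP levels were measured with activation kits per manufacturer instructions.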

[10] = tested on: p-Egfr, activated RalB and Rho in A549 NSCLC tumor xenografts; test: Western blot / GTP activation of downstream signaling in A549 tumor xenografts; type: in vivo, mice; conditions: 200 mg/kg ip
How it was run: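 A549 xenograft tumors were sampled at 4 and 24 hr after a single 200 mg/kg ip dose, and 4 hr after the last dose of 6 days' daily dosing, 4 mice per time point. Blots probed phospho-Egfr Tyr1068 and other signaling proteins. RalA/B, Rho and total Ras GTP were measured by activation kits.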

pKd (PH domain of Cnk1 [1]): 5.33
Pharmacokinetics Cl [2]: 133 mL·min/kg
Pharmacokinetics t½β [2]: 4.33 h
Co-localization of Cnk1 and mut-KRas at the cell plasma membrane ([3]; confocal microscopy, HEK293 cells, 50 μM, 1 hr): blocked the co-localization
Binding to PH domain of Cnk1 compared to PH domains of Pdpk1, Btk, Akt1, and Plekha7 [4]: selective binding
SMILES: Cc1ccc(-c2csc(Cn3nc(CC4OCCCO4)c4ccccc4c3=O)n2)cc1 [PHT-7.3]
pIC50 (wt-KRas NSCLC cells; read-out: Growth inhibition IC50 wt-KRas, mean IC50, 3D growth, H266, H1299, H1975, H3255, H1437, H2023): 4.16
3D anchorage independent growth of wt-KRas cells (wt-KRas NSCLC cells; soft agarose, except H1437 and H2023): still not inhibited
pIC50 (mut-KRas NSCLC cells): 4.72
2D growth of wt-KRas NSCLC cell lines (wt-KRas NSCLC cell lines): not inhibited except for two lines H1437 and H2023
Binding of Cnk1 to mut-KRAS by FLIM lifetime ([3]; FLIM lifetime plots, compound-treated cells): inhibited the binding of Cnk1 to mut-KRAS; also recorded: inhibited Cnk1 interaction with mut-KRAS
Displacement of PtdIns(3,4,5)P3 binding to the PH domain of Cnk1 (PH domain of Cnk1 [5]): displaced; also recorded: displacement of PtdIns([3],[4],[5])P3 binding
Antitumor activity, A549 xenograft [6]: cytostatic antitumor activity
Antitumor activity, H441 xenograft [7]: cytostatic antitumor activity
Antitumor activity, H1975 xenograft [8]: not in the wt-KRas H1975 NSCLC xenograft
Body weight [9]: no loss of body weight
Cell proliferation, small group of mut-KRas cells (mut-KRas cells): inhibit cell proliferation
Cell migration (Cell migration): inhibited
RalB and Rho activation in mut-KRAS cells (RalB and Rho activation): decreased RalB and Rho activation
Activated RalB and Rho signaling in tumor xenografts [10]: down-regulation of activated RalB and Rho signaling
p-Egfr level in tumor xenografts [10]: increased levels of p-Egfr
